Measurements: the RNAGym collection of RNA variant scans (doi:10.1126/science.aae0568)
Fewer inactive variants are shown than the library holds.

B1: tRNA (parent)
chain: GUUCCGUUGGCGUAAUGGUAACGCGUCUCCCUCCUAAGGAGAAGACUGCGGGUUCGAGUCCCGUACGGAACG

Variants of: B1
Assay: yeast fitness relative to wild type (ratio to wild type); higher = fitter; tRNA-Arg(CCU), competitive growth, 37 C, YPD
Outline: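 Gene amplicons from the start population and from each of six end populations were read by 100-nucleotide paired-end sequencing. Those end populations came from pooled Saccharomyces cerevisiae strains carrying tRNA-Arg(CCU) gene variants at the native locus, competed in YPD at 37°C for 24 hours. Fitness relative to wild type was worked out from changes in genotype frequencies. Genotypes needed ≥ 100 starting reads, and estimates < 0.5 were set to 0.5.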

Variant	yeast fitness
U3A C22G C27G U59C C62U G68U	≤ 0.5
U3A U26C A43C A70U	≤ 0.5
U3A G6A C46U	0.638
U3A G9A U19A G44C G68C	≤ 0.5
U3C C4A A65C	0.62
U3A U26A G58C G63A	≤ 0.5
U3A G9C C31G C61U	0.581
U3A U13G U47C A70C	≤ 0.5
U3C A70U	1.01
U3A C27U	0.853
U3A C4U C61G G63C	≤ 0.5
U3C A20G	0.917
U3C C4U C30U A57G	≤ 0.5
U3C A21C C22U C31U C33U	≤ 0.5
U3A G6C C31A U47G C62A	≤ 0.5
U3A G12C G52A A65U	≤ 0.5
U3C A45G	0.903
U3A C4A U8C C29G A37C C62U A70U	≤ 0.5
U3A G48C U59C	0.537
U3A U19G G25A G67A	0.56
U3A C11G G41C G58C	0.733
U3A C5A G6C A15G U16A C49G	≤ 0.5
U3A U26C U53C	≤ 0.5
U3C A14C A45C A65C	≤ 0.5

Variant	yeast fitness
U3A C31U A70U	0.688
U3A C30G C66G	≤ 0.5
U3A C4A U8C C29G A37C	0.581
U3A C4U G67C	0.624
U3A C33U	0.791
U3A C5U C22G C34G A37G A65G	≤ 0.5
U3C A14G C24A G44A A65C	≤ 0.5
U3C A40U G44C	0.625
U3A C5U C31G A57G	≤ 0.5
U3A C5G U13G C46G C62G A70U	≤ 0.5
U3A G12A U19A U64C	≤ 0.5
U3A G6C G17A A37U G58A	≤ 0.5
U3A C5A G6C A15G U16A G67U	≤ 0.5
U3A C30G	0.598
U3A C30A	0.834
U3A G10A U32G C66A	≤ 0.5
U3A G25C	1.03
U3A C30U G56A	≤ 0.5
U3A G51A A65G A69U	1.03
U3A C4G U8A C49G	≤ 0.5
U3C A45C C46G C49A A69U	≤ 0.5
U3C A14U U16G U19A A42G C61G	≤ 0.5
U3A C31U U35G C62U	≤ 0.5
U3C A15U C30U	0.57

Variant	yeast fitness
U3C C4G A42G	0.57
U3A G39A C55U U59G G68C	≤ 0.5
U3A G9A A14G C66U	0.575
U3A C11U U35C A65C	≤ 0.5
U3A C4U U7A C24U A70U	≤ 0.5
U3A C4U U7A C24U A70G	≤ 0.5
U3A C24A U28C C61A	≤ 0.5
U3A C24G C29A G50C A57C	≤ 0.5
U3A C11G C31G A65G	≤ 0.5
U3A C30U A42G C61U	0.602
U3C C5A G17A A42G U64A	≤ 0.5
U3C C5A	0.89
U3A C46A A69C	0.997
U3A C29U	0.85
U3A C29A	0.653
U3C A65G	0.887
U3A C4A	0.681
U3A C4U	0.874
U3A C4G	0.792
U3A G56C G67C	0.573
U3A G41C C55U	≤ 0.5
U3A C27A A69U	0.627
U3A G10C A36U A40C A57G C60G	≤ 0.5
U3A C22U G39A C66U	0.576

Variant	yeast fitness
U3A C11A C33U G68C	≤ 0.5
U3A C46G C49U G56C	0.734
U3A G51A	0.765
U3C A20C C46U	1.06
U3C A36C A43C A69C	≤ 0.5
U3A C24A G63A U64A	≤ 0.5
U3A U7C C11U U13C C31A	≤ 0.5
U3A C49U A69U	0.759
U3A C34U G56C	≤ 0.5
U3A G23C C46A C49A C61G	≤ 0.5
U3A G9C A20G C29A G56A G67U	≤ 0.5
U3C C4G G12C	0.687
U3C A14U A20C C24G C55U A69C	≤ 0.5
U3A C27U A37U A69C	≤ 0.5
U3C A21G C30A C33G U59A C66U	≤ 0.5
U3C C4G A15U C33A G52C	≤ 0.5
U3C A43C A69C	0.762
U3A C4U U7A G12A C30G	≤ 0.5
U3A C27G C31U C33U A42C C66U A70C	≤ 0.5
U3C C4G A42G A45U C66U	0.53
U3A C4U U8A G10A A21G C49G A57G G67U	0.655
U3C A20U A69C	0.749
U3A C4G A42G	≤ 0.5
U3C A37C C49G	≤ 0.5

Variant	yeast fitness
U3A G9C A20G A40G U64C	≤ 0.5
U3A G9A A37G G68C A69G	≤ 0.5
U3C C4U C60A C66G	≤ 0.5
U3C C4A G17A G41A C66U	≤ 0.5
U3C C5G C11G G48A A69G	≤ 0.5
U3A G9A U19A G44C C61U C62G	≤ 0.5
U3A C27U G67U	0.606
U3A G17A C22U U35C A65G	≤ 0.5
U3A C4G C62U A70C	0.754
U3A C27A C30G G39A	≤ 0.5
U3A U19A A42U G44C U54A	≤ 0.5
U3A G12A U19A G38C G48A	≤ 0.5
U3A C11A A69C	≤ 0.5
U3C A45U U64C	0.709
U3A A69U	0.999
U3A C4G A43G U47C	≤ 0.5
U3A G56A	1.02
U3A G56C	0.716
U3A G67C	0.827
U3A U19A G58C	0.675
U3A C11G G12A C22U	≤ 0.5
U3C A40G C46A A65G	0.763
U3C A21U A69U	0.537
U3A C5A C33G C34U C61G	≤ 0.5

Variant	yeast fitness
U3A C46G A70C	0.715
U3A C4U G25C	≤ 0.5
U3A U8A C31G A40C	0.563
U3A U8A A43U C55U	≤ 0.5
U3A C11G G12A C22U G39A A65G	≤ 0.5
U3C C4G U28C A43C	≤ 0.5
U3A U26A C34U U47G U64A	≤ 0.5
U3A G38A A40G A69U	≤ 0.5
U3C	0.996
U3C C4G U8G A42G C62G A65C	≤ 0.5
U3A G12A C24U A45U	≤ 0.5
U3A C24G A57U	≤ 0.5
U3C C4U	1.01
U3A C24U U32C	0.513
U3C C5G C11G C66U	≤ 0.5
U3A A40U	0.841
U3C A20U C30G C33U G58C	≤ 0.5
U3A U13C G68A	0.528
U3A C11A C33U A70C	≤ 0.5
U3A C34A C49U C55G	≤ 0.5
U3A U26G C66U	≤ 0.5
U3A C4G G9A C11G A45U	≤ 0.5
U3C A45C G67A	≤ 0.5
U3A G12A C29G G39A C66G	≤ 0.5

Variant	yeast fitness
U3A U35C A57C	≤ 0.5
U3A U19A C33A C49U G52A	≤ 0.5
U3A U7G A14U G25A G41C C46U C61A	0.519
U3C A45C G48A	0.937
U3A C24A C34U U54G	≤ 0.5
U3A C46G	0.982
U3A C30U G67A	0.553
U3A C11G A14C C24G C62U A65G	0.595
U3C A15C	0.695
U3A C5U A42G C46G	≤ 0.5
U3A C24G C33G C55U	≤ 0.5
U3A C5A	0.806
U3A G12A U19A C60A A70C	0.569
U3C A36U C62U	0.553
U3C A21G C29G	≤ 0.5
U3C A15C G17C C24A C31U U35C G68A	≤ 0.5
U3A U53C U54C	≤ 0.5
U3A U32A	0.74
U3A G63C	0.743
U3A G63A	0.772
U3A U16C U19C C46U	≤ 0.5
U3C A36G	0.91
U3A U35A	0.658
